We go through eight compounds from ChEMBL document CHEMBL1136442, “New anti-malarial peroxides with in vivo potency derived from spongean metabolites” (Bioorg Med Chem Lett, 2003).

Assay [1] is filed under the species Mus musculus. The assay is described as follows: In vitro anti-malarial activity in mice (Mus musculus) serum after 24 hr. The class given is functional, organism-based.
For assay [2], the system named is Mus musculus. The assay is described as follows: Survival days of the treated animal to that of control animal at a dose of 10 mg/kg. The class given is functional.
In the next assay the test system is KB 3-1. Kind of assay: In vitro antimalarial activity against KB 3-1. The class given is functional, cell-based. The note with it: Homo sapiens. The method in brief:
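Cytotoxicity was measured by colorimetric MTT assay, with mitomycin C as positive control.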

Assay [3] has as its system Mus musculus. The assay is described as follows: In vivo anti-malarial activity against Plasmodium berghei.
In a further assay the test system is Plasmodium falciparum. Kind of assay: In vitro anti-malarial activity against Plasmodium falciparum. The class given is functional, organism-based. A digest of the protocol: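 FCR3 strain (cycloguanil-resistant, Gambia) was sorbitol-synchronized and plated at ring stage (0.55% parasitemia, 2% hematocrit). Compound was added from DMSO stock diluted in complete medium (1% DMSO final). After 48 h at 37 °C, proliferation was scored on Giemsa smears, 10,000 erythrocytes per film, in triplicate. Quinine was the reference.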

Assay [4] is described as follows: Selectivity index was determined. The class given is functional.

By IC50 is commonly meant the concentration needed to halve the response being measured. A lower IC50 goes with inhibition by little substance. What is called ED50 is the dose at which the effect has come halfway, by size or by number of responders. Low readings indicate greater potency, high ones weaker potency.

In the case of `CCCCCC1(OC)CCC(CC(=O)O)OO1` (centres undefined), the IC50 in the assay listed under Mus musculus [1] was > 1200 nM.
As to `CCCCCC1(OC)CCC(CC(=O)NCC)OO1` (centres undefined), the T/C in the assay on Mus musculus [2] is 125. For the same compound, the IC50 in the assay with KB 3-1 turned out to be 14 µM; in the assay with Plasmodium falciparum, 540 nM. Further, the ED50 with Mus musculus [3] was 11 mg/kg. This compound returned a Selectivity index in assay [4] of 25.
The matching figures for `CCCCCC1(OC)CCC(CC(=O)NCCC)OO1` (centres undefined): 138, 12 µM, 310 nM, 9.3 mg/kg and 39.
`CCCCCC1(OC)CCC(CC(=O)OC)OO1` (centres undefined): the T/C in the assay with Mus musculus [2] came to 81. In addition, the ED50 in the assay on Mus musculus [3] is > 30 mg/kg. In assay [4], this compound yielded a Selectivity index of 360.
`C[C@@H]1CC[C@H]2[C@@H](C)C(=O)O[C@@H]3O[C@@]4(C)CC[C@@H]1[C@]32OO4` [ARTEMISININ] registered an ED50 in the assay with Mus musculus [3] of 5 mg/kg.
`CCCCCC1(OC)CCC(CC(=O)N(C)C)OO1` (centres undefined) gave a T/C in the assay on Mus musculus [2] of 95. Besides, the IC50 in the assay on KB 3-1 was 4 µM; in the assay on Plasmodium falciparum, 310 nM. This compound also registered an ED50 in the assay on Mus musculus [3] of 13 mg/kg. In assay [4], this compound showed a Selectivity index of 13.
Regarding `CCCCCC1(OC)CCC(CC(=O)NC)OO1` (centres undefined), in the assay on Mus musculus [2], the T/C was 118. Further, the IC50 was 5.2 µM in the assay on KB 3-1 and 520 nM in the assay on Plasmodium falciparum. The same compound displayed a Selectivity index in assay [4] of 10.
The compound `CCCCCC1(OC)CCC(CC(=O)N(CC)CC)OO1` (centres undefined) displayed a T/C with Mus musculus [2] of 118. In addition, the IC50 in the assay with KB 3-1 is 13 µM; in the assay with Plasmodium falciparum it was 490 nM. Moreover, in the assay with Mus musculus [3], the median effective dose (ED50) came to 20 mg/kg. Moreover, in assay [4], the Selectivity index came out at 27.
